Test results as given in ChEMBL document CHEMBL5154784, “Design, Synthesis, Biological Evaluation, and Computational Studies of Novel Ureidopropanamides as Formyl Peptide Receptor 2 (FPR2) Agonists to Target the Resolution of Inflammation in Central Nervous System Disorders” (J Med Chem, 2022).

Key:
[1] = Cytotoxicity against mouse N9 cells assessed as reduction in cell viability by measuring LDH release at 0.5 to 5 uM incubated for 24 hrs by LDH assay; format: toxicity, cell-based; conditions: n9, 24 h, dose 0.5-5 µM
Procedure, shortened: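 N9 cells (2 × 10^4/well) given compound at 0.5 or 5 μM, alone or with LPS (E. coli O111:B4, 100 ng/mL) added 30 min later, for 24 h at 37 °C. Released LDH measured in supernatant (30 min, room temperature, 490/630 nm). Expressed as % of untreated cells, mean ± SEM, at least three experiments in triplicate.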

[2] = Drug concentration in CD-1 mouse brain at 10 mg/kg, ip measured after 2 hrs by UPLC analysis; format: ADME, organism-based; conditions: read-out: Ct
Procedure, shortened: (§1)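 Male CD-1 mice (25–30 g) given 10 mg/kg i.p. in 5% DMSO/10% solutol HS 15/85% water, n = 3 per time point. Brains taken after decapitation under anesthesia, homogenized in four volumes 0.1 N HEPES. Plasma drawn by cardiac puncture. Acetonitrile precipitation with rolipram internal standard, UPLC quantification. Brain-to-plasma ratio taken from paired brain and plasma levels.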

[3] = Cmax in CD-1 mouse at 1 mg/kg, iv measured after 5 mins by UPLC analysis; format: ADME, organism-based; design: time 5 min, dose 1 mg/kg, route iv; conditions: in vivo
Procedure, shortened: (§2)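 Male CD-1 mice (25–30 g) dosed i.v. 1 mg/kg or i.p. 10 mg/kg in 5% DMSO/10% solutol HS 15/85% sterile water, n = 3 per time point. Cardiac-puncture blood under isoflurane: i.v. 0.083–8 h, i.p. 0.25–24 h. K2EDTA plasma, protein precipitation with acetonitrile (rolipram internal standard), UPLC on C18 column.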

[4] = AUC (infinity) in CD-1 mouse at 10 mg/kg, ip measured after 30 mins by UPLC analysis; format: ADME, organism-based; design: time 30 min, dose 10 mg/kg, route ip; conditions: in vivo, 0.5 h; procedure, shortened: as §2
[5] = Tlast in CD-1 mouse at 10 mg/kg, ip by UPLC analysis; format: ADME, organism-based; conditions: in vivo; procedure, shortened: as §2
[6] = Neurotoxicity against Sprague-Dawley rat primary microglial cells assessed as reduction in cell viability by measuring LDH release at 0.1 uM incubated for 24 hrs by LDH assay; format: toxicity, cell-based; conditions: microglia
Procedure, shortened: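 Sprague–Dawley rat neonatal cortical microglia (>95% Iba-1+), switched to 1% FBS medium 1 h before treatment. Compound 0.1 μM for 1 h, then LPS 100 ng/mL for 24 h; WRW4 10 μM given 30 min before in some sets, 0.1% vehicle. Supernatant LDH read at 540 nm, % of vehicle controls, mean ± SEM.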

[7] = Cmax in CD-1 mouse at 10 mg/kg, ip measured after 30 mins by UPLC analysis; format: ADME, organism-based; design: time 30 min, dose 10 mg/kg, route ip; conditions: in vivo, 0.5 h; procedure, shortened: as §2
[8] = AUC (infinity) in CD-1 mouse at 1 mg/kg, iv measured upto 4 hrs by UPLC analysis; format: ADME, organism-based; design: time < 4 hrs, dose 1 mg/kg, route iv; conditions: in vivo; procedure, shortened: as §2
[9] = Clast in CD-1 mouse at 1 mg/kg, iv measured upto 4 hrs by UPLC analysis; format: ADME, organism-based; conditions: in vivo, read-out: Clast; procedure, shortened: as §2
[10] = Drug concentration in CD-1 mouse brain at 10 mg/kg, ip measured after 8 hrs by UPLC analysis; format: ADME, organism-based; conditions: read-out: Ct; procedure, shortened: as §1

- concentration at 2 h [2]: 37 ng/g
- Cmax [3]: 1380 ng/mL
- AUC [4]: 731 ng·h/mL
- Tlast [5]: 8 h
- Cmax [7]: 192 ng/mL
- AUC [8]: 613 ng·h/mL
- concentration at 4 h [9]: 14.1 ng/mL
- concentration at 8 h [10]: 15.7 ng/g
SMILES: N#Cc1ccc(C[C@H](NC(=O)Nc2ccc(F)cc2)C(=O)N2CCc3ccc(F)cc32)cc1
- Activity [1]: Non-Toxic
- Activity [6]: Non-Toxic
